# Reference: ChEMBL document CHEMBL4665666, “Discovery and characterization of trypanocidal cysteine protease inhibitors from the 'malaria box'” (Eur J Med Chem, 2019)
# Tests used:
# [1] = target: Cruzipain (Trypanosoma cruzi) (UniProt P25779); assay: Inhibition of recombinant Trypanosoma cruzi cruzain at 5 uM using Z-FR-AMC as substrate and measured at 12 sec interval for 5 mins without preincubation by fluorimetric analysis relative to control
# Procedure, shortened: (§1)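 Recombinant rhodesain or cruzain (1 nM) in 0.1 M sodium acetate pH 5.5, 0.01% Triton X-100, 1 mM β-mercaptoethanol. Compound at a single concentration, either without or after 10 min enzyme pre-incubation. Inhibition is relative to DMSO, with E-64 as positive control. Done in duplicate (primary screen) or triplicate.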
# [2] = target: Cruzipain (Trypanosoma cruzi) (UniProt P25779); assay: Inhibition of recombinant Trypanosoma cruzi cruzain at 5 uM using Z-FR-AMC as substrate preincubated for 10 mins followed by substrate addition and measured at 12 sec interval for 5 mins by fluorimetric analysis relative to control; details: time 15.0 min; procedure, shortened: as §1
# [3] = target: Rhodesain (Trypanosoma brucei rhodesiense) (UniProt Q95PM0); assay: Inhibition of recombinant Trypanosoma brucei rhodesain expressed in Pichia pastoris at 5 uM using Z-FR-AMC as substrate and measured at 12 sec interval for 5 mins without preincubation by fluorimetric analysis relative to control; procedure, shortened: as §1
# Rhodesain (Trypanosoma brucei rhodesiense), sequence (Q95PM0 1-450): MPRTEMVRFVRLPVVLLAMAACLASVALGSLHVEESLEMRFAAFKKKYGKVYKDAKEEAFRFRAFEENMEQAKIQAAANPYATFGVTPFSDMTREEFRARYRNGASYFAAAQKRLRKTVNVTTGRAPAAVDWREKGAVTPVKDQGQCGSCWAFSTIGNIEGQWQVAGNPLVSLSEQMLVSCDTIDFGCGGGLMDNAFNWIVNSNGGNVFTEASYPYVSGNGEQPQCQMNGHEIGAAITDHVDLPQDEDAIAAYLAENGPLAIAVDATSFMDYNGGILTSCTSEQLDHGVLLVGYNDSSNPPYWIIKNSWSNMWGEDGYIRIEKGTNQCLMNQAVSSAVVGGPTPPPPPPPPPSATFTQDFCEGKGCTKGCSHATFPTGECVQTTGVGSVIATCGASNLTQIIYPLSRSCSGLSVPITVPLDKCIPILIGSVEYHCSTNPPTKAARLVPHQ
# [4] = target: Rhodesain (Trypanosoma brucei rhodesiense) (UniProt Q95PM0); assay: Inhibition of recombinant Trypanosoma brucei rhodesain expressed in Pichia pastoris at 5 uM using Z-FR-AMC as substrate preincubated for 10 mins followed by substrate addition and measured at 12 sec interval for 5 mins by fluorimetric analysis relative to control; details: time 15.0 min; procedure, shortened: as §1
# Cruzipain (Trypanosoma cruzi), sequence (P25779 123-467 limits assumed): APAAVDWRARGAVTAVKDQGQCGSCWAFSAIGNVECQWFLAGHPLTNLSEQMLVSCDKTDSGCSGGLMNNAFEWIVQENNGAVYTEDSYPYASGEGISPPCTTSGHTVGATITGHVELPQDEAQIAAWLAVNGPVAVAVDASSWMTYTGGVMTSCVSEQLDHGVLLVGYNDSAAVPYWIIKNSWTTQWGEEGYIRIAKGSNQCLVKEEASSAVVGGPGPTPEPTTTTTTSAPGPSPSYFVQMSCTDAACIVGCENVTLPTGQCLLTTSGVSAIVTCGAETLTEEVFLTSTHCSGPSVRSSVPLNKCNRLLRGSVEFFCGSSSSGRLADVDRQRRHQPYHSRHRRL
Structure (SMILES),inhibition [1] [%],inhibition [2] [%],inhibition [3] [%],inhibition [4] [%]
CC(C)(C)c1ccc2c(c1)CN(Cc1ccc(Cl)cc1)CO2,52.3,51.5,28.8,61.3
CCN(CC)CCNc1ncnc2c1[nH]c1ccc(Br)cc12,57,28.5,27.5,2.7
COc1cc(OC)c(N(C)C(=O)c2cc3c(s2)-c2ccccc2S(=O)(=O)C3)cc1Cl,6.4,38.1,20.7,57.9
CCc1ccc(Nc2cc(C)c3ccc(O)cc3n2)cc1,32.8,55,36.5,38.1
CCOc1ccc(C2N(C)c3ccccc3N2C)cc1,21.8,48.3,30.3,57.7
O=C(Nc1cccc(-c2nc3ccccc3[nH]2)c1)c1cccc(NC(=O)c2ccco2)c1,96.7,94.7,40.1,53.9
CN(N=O)C1=C(NC2CCCCC2)C(=O)c2ccccc2C1=O,34.8,68.2,38.7,39.5
Cc1ccc(Nc2nc(-c3ccccn3)cs2)cc1,17.3,19.8,4.7,80.9
O=C1c2ccccc2-c2nnc(-c3ccc(Br)cc3)cc21,47.8,96.3,32.7,68.8
COc1ccc(C(=O)NC(c2ccc(Cl)cc2Cl)c2cc(Cl)c3cccnc3c2O)cc1 (stereo not drawn),77.6,49.5,27.9,20.2
O=C(NC1CCN(Cc2ccccc2)CC1)c1cc(C(=O)NC2CCN(Cc3ccccc3)CC2)cc(C(=O)NC2CCN(Cc3ccccc3)CC2)c1,41,60.5,45.4,49.2
O=C(Nc1ccc(-c2nc3ccccc3[nH]2)cc1)c1ccc(Cl)c(Cl)c1,17.4,86.9,42.8,18.3
COc1nc(Nc2ccc(C(C)C)cc2)nc(OC)n1,16.8,44.2,25.9,53.8
CCOC(=O)c1cnc2ccc(CC)cc2c1O,6,5.8,0,52.4
COc1ccc(/C=C2/SC(=Nc3ccccc3)NC2=O)cc1,43.1,73.8,35.6,70.5
CCCCCC(=O)N1c2ccccc2N=C2CC(c3ccc(OC)c(OC)c3)CC(O)=C2C1c1ccc(C(F)(F)F)cc1 (stereo not drawn),17,50.7,26.7,46.4
O=C(CSc1ccc2nnc(-c3cccc(F)c3)n2n1)Nc1ccc2c(c1)OCO2,10.2,67.7,10.3,61.6
COc1ccc(CNC(=O)c2cc3c(=O)n4ccccc4nc3n(CCc3ccccc3)c2=N)cc1,45.7,69.9,43.5,66.9
CCCCCn1c(=N)n(CC(O)COc2cccc(C)c2)c2ccccc21 (stereo not drawn),55.2,87.2,40.2,69.9
COc1cc2c3cc1Oc1c(OC)c(OC)cc4c1C(Cc1ccc(O)c(c1)Oc1ccc(cc1)CC3N(C)CC2)N(C)CC4 (stereo not drawn),22.4,41.7,19.7,51.4
CCC(C)NCC(O)(c1ccc(Cl)cc1)c1ccc(Cl)cc1 (stereo not drawn),32,67.2,29.1,80.9
Nc1ccc(-c2nc3cc(Oc4ccc(Oc5ccc6[nH]c(-c7ccc(N)cc7)nc6c5)cc4)ccc3[nH]2)cc1,88.6,91.5,13.3,78.2
Nc1ccc(-c2nc3cc(Cc4ccc5[nH]c(-c6ccc(N)cc6)nc5c4)ccc3[nH]2)cc1,20.2,98.2,86.6,90.1
Clc1ccc2[nH]c3c(NCCCN4CCOCC4)ncnc3c2c1,67,62.5,48.9,72.9
COCCN(C(=O)Cc1cccs1)C(C(=O)NCc1ccc(OC)cc1)c1ccc(C(C)C)cc1 (stereo not drawn),40.6,67.5,38.5,86.7
Oc1ccc(C(=C(Cl)Cl)c2ccc(O)cc2)cc1,31.1,60.5,22.6,62.1

Structure (SMILES),inhibition [1] [%],inhibition [2] [%],inhibition [3] [%],inhibition [4] [%]
COc1cc(C(=O)ON=C(N)Cc2cccc3ccccc23)cc(OC)c1OC,14,51.1,0,46.8
O=C(NC1CCN(Cc2ccccc2)CC1)c1cc(-c2ccncc2)nc2ccc(Cl)cc12,15.2,56.5,20.9,41.2
COc1ccc(C2c3ccc4ccccc4c3Oc3ncn(CCCn4ccnc4)c(=N)c32)cc1OC (stereo not drawn),41.8,59.5,33.4,41
Cc1ccnc(NC(c2cccc(OCc3ccccc3)c2)c2ccc3cccnc3c2O)c1 (stereo not drawn),6.7,51.3,0,16.2
Cc1ccc(N2C(=O)C3C(C2=O)C2(c4ccccc4)C(=O)C3(c3ccccc3)C(c3ccccc3)=C2c2ccccc2)cc1 (stereo not drawn),9.2,33.6,22.3,56.3
COc1ccc(NC(=O)C2c3ccccc3C(=O)N(CC(C)C)C2c2cccs2)cc1 (stereo not drawn),3.3,0,0.1,78.7
O=C(c1ccccc1F)N(Cc1ccc(Cl)cc1)c1ccccn1,40.7,91.6,45.8,75
CC(O)(c1ccc(Cl)cc1)C(CN1CCCCC1)c1ccccc1 (stereo not drawn),11.9,54.1,13.9,50.4
COc1cccc(C(=O)NC(c2ccc(C)cc2)c2cc(Cl)c3cccnc3c2O)c1 (stereo not drawn),8.7,54.5,31.4,43.9
O=C(Nc1ccc(-c2nc3cc(NC(=O)c4ccc(Cl)cc4)ccc3[nH]2)cc1)c1ccc(Cl)cc1,15,35.3,4.6,56.1
COc1ccccc1C(=O)ON=C(N)Cc1cccc2ccccc12,32,54.9,1.4,54.3
COc1ccc(C(=O)NC(c2ccccc2Cl)c2cc(Cl)c3cccnc3c2O)cc1 (stereo not drawn),17.1,100,29.4,49.4
CCCc1c(CC)c(=N)c2ccccc2n1C,21.5,54.8,29.4,59.5
CCOc1ccccc1CNC(=O)C1c2ccccc2C(=O)N(CC(C)C)C1c1cccs1 (stereo not drawn),45.6,55.7,34.3,71.4
CC(C)OCc1cc(CN2CCN(c3cccc(Cl)c3)CC2)c(O)c2ncccc12,49,98.2,8.3,83.7
Cn1c(=O)c2cc(C(=O)NCCCN3CCCCCC3)sc2c2ccccc21,22.9,50.5,22.4,41.3
COc1ccc(OC)c(C2C3=C(CC(C)(C)CC3=O)N(c3ccc(Cl)c(Cl)c3)C3=C2C(=O)CC(C)(C)C3)c1,28.5,72,16.6,53.3
Fc1ccc2[nH]c3c(NCCCN4CCOCC4)ncnc3c2c1,50.7,63.9,17.6,41.6
O=C(O)C1Cc2c([nH]c3ccccc23)C(c2ccc(Cl)cc2Cl)N1 (stereo not drawn),5,9.5,0.7,78.6
COc1ccc(/C=C2/SC(Nc3ccc(F)cc3)=NC2=O)c(OC)c1,29.3,54.4,21.4,54.8
CCCOCc1cc(CN2CCN(c3cccc(Cl)c3)CC2)c(O)c2ncccc12,37.1,75.3,36.4,87.6
COc1ccc(C2c3ccc4ccccc4c3Oc3ncn(CCCN(C)C)c(=N)c32)cc1 (stereo not drawn),55.6,73.2,60.9,77.8
CCOc1cc(CNC(C)C(O)c2ccccc2)cc(Cl)c1OCC (stereo not drawn),21.7,46.8,32.9,61.8
COc1ccc(-c2nc3cc(Cc4ccc5[nH]c(-c6ccc(OC)cc6)nc5c4)ccc3[nH]2)cc1,100,79.9,98.6,98.7
CCCCCCc1cc2cc(-c3csc(/C=C/c4ccccc4)n3)c(=O)oc2cc1O,8.9,38.3,28.6,51.2
Cc1ccccc1OCCSc1nc2ccc(NC(=O)c3ccccc3)cc2s1,52.3,76.7,48.3,59
